Source: ChEMBL document CHEMBL4177600, “Identification of novel PI3K inhibitors through a scaffold hopping strategy” (Bioorg Med Chem Lett, 2017)
Values after ≈ are worked out from the molar mass of the structure shown. Blank lines part the entries; values can stand above or below the molecule they belong to.

Columns and labels:
Mus musculus [1] = experiment: Clearance in BALB-C mouse at 3 mg/kg, iv by LC-MS/MS analysis relative to hepatic blood flow; assay type: ADME, organism-based; settings: in vivo
U2OS [2] = experiment: Inhibition of AKT phosphorylation in human U2OS cells
[3] = Cmax in BALB-C mouse at 9 mg/kg, po by LC-MS/MS analysis; assay type: ADME, organism-based; set-up: dose 9 mg/kg, route oral; settings: in vivo
Procedure, shortened: (§1)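 BALB-C mice dosed IV (10% NMP/50% PEG300/40% saline) or PO (10% NMP/90% PEG300). Plasma sampled at 6 (IV) or 8 (PO) time points; compound measured by LC/MS/MS. Parameters from bicompartmental model fit; each value is the mean of 3 independent samples.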

[4] = Oral bioavailability in BALB-C mouse at 9 mg/kg by LC-MS/MS analysis; assay type: ADME, organism-based; settings: in vivo
Procedure, shortened: (§2)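 BALB-C mice dosed IV in 10% NMP/50% PEG300/40% saline or PO in 10% NMP/90% PEG300. Plasma sampled at 6 (IV) or 8 (PO) time points and quantified by LC/MS/MS. Parameters come from a bicompartmental model fit; values are means of 3 independent samples. Plasma levels were compared with AKT-P EC50 from U2OS cells converted to ng/ml.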

Mus musculus [5] = experiment: Time at which plasma concentration stays above cellular EC50 for inhibition of AKT phosphorylation in BALB-C mouse at 9 mg/kg, po measured up to 8 hrs by LC-MS/MS analysis; settings: in vivo
[6] = Volume of distribution in BALB-C mouse at 3 mg/kg, iv by LC-MS/MS analysis; assay type: ADME, organism-based; settings: in vivo; procedure, shortened: as §2
[7] = Tmax in BALB-C mouse at 9 mg/kg, po by LC-MS/MS analysis; assay type: ADME, organism-based; settings: in vivo; procedure, shortened: as §2
[8] = AUC (infinity) in BALB-C mouse at 3 mg/kg, iv by LC-MS/MS analysis; assay type: ADME, organism-based; set-up: dose 3 mg/kg, time infinity, route intravenous; settings: in vivo; procedure, shortened: as §1
[9] = Half-life in BALB-C mouse at 3 mg/kg, iv by LC-MS/MS analysis; assay type: ADME, organism-based; settings: in vivo; procedure, shortened: as §1
[10] = AUC (infinity) in BALB-C mouse at 9 mg/kg, po by LC-MS/MS analysis; assay type: ADME, organism-based; set-up: dose 9 mg/kg, time infinity, route oral; settings: in vivo; procedure, shortened: as §1
[11] = Tmax in BALB-C mouse at 5 mg/kg, po by LC-MS/MS analysis; assay type: ADME, organism-based; settings: in vivo; procedure, shortened: as §2
Mus musculus [12] = experiment: Time at which plasma concentration stays above cellular EC50 for inhibition of AKT phosphorylation in BALB-C mouse at 5 mg/kg, po measured up to 24 hrs by LC-MS/MS analysis; assay type: organism-based; settings: in vivo; procedure, shortened: as §2
[13] = Half-life in BALB-C mouse at 5 mg/kg, po by LC-MS/MS analysis; assay type: ADME, organism-based; settings: in vivo; procedure, shortened: as §1
[14] = Cmax in BALB-C mouse at 5 mg/kg, po by LC-MS/MS analysis; assay type: ADME, organism-based; set-up: dose 5 mg/kg, route oral; settings: in vivo; procedure, shortened: as §1
U2OS [15] = experiment: Inhibition of AKT phosphorylation in human U2OS cells; remark: listed apart in the source
[16] = Cmax in BALB-C mouse at 10 mg/kg, po by LC-MS/MS analysis; assay type: ADME, organism-based; set-up: dose 10 mg/kg, route oral; settings: in vivo; procedure, shortened: as §1
[17] = Tmax in BALB-C mouse at 10 mg/kg, po by LC-MS/MS analysis; assay type: ADME, organism-based; settings: in vivo; procedure, shortened: as §2
Mus musculus [18] = experiment: Time at which plasma concentration stays above cellular EC50 for inhibition of AKT phosphorylation in BALB-C mouse at 10 mg/kg, po measured up to 24 hrs by LC-MS/MS analysis; assay type: organism-based; settings: in vivo; procedure, shortened: as §2

CL (Mus musculus [1]): < 50% | EC50 (U2OS [2]): 0.01444 µg/mL (≈ 0.0305 µM) | Cmax [3]: 938 ng/mL | bioavailability [4]: 29.5% | Time (Mus musculus [5]): > 8 h | Vd [6]: 0.6 L/kg | Tmax [7]: 1 h | AUC(0-inf) [8]: 5820 ng·h/mL | half-life [9]: 0.51 h | AUC(0-inf) [10]: 5150 ng·h/mL
Structure (SMILES): CS(=O)(=O)N1CCN(Cc2cc3c(N4CCOCC4)nc(-c4cnc(N)nc4)cn3n2)CC1

Tmax [11]: 1 h | Time (Mus musculus [12]): > 12 h | half-life [13]: 2.7 h | Cmax [14]: 1050 ng/mL
Structure (SMILES): CS(=O)(=O)N1CCN(Cc2nc3c(N4CCOCC4)nc(-c4cnc(N)nc4)c(Cl)n3n2)CC1

EC50 (U2OS [15]): 0.04138 µg/mL (≈ 0.0872 µM) | Cmax [16]: 674 ng/mL | Tmax [17]: 1 h | Time (Mus musculus [18]): > 12 h
Structure (SMILES): CS(=O)(=O)N1CCN(Cc2nc3c(N4CCOCC4)nc(-c4cnc(N)nc4)cn3n2)CC1
